As a reminder, the inhibition is the drop in the measured response relative to a control, in per cent.

Assay [1] is described as follows: inhibitors of TNFa-induced NFkB p65 translocation, primary screen, imaging, HUVEC, MLSMR starter and 10KST1 sets (AID 438;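 active means inhibition above 20% together with a positive visual image hit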;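 further: compound added about 3h40 before a 20 min TNFalpha stimulation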;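 on inhibition: signal is the nuclear over cytoplasmic p65 intensity ratio per well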). As to conditions: HUVEC TNFa-induced p65 nuclear translocation; cell count: measured here: nuclei count (cytotoxicity indicator), at 2.08 µM; inhibition: at 2 µM, stronger effect = higher value, 0% TNFa-plus-vehicle, 100% no-TNFa wells.
Assay [2] in a line: inhibitors of mutant huntingtin aggregation, primary screen, imaging, exon1htt(103Q)mCFP cells, high-content imaging (AID 483).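 Further: compound exposure lasted 3 days before fixation.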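 On nuclei count: percent of the per-plate median nuclei count of sample wells.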 The note with it: exon1htt(103Q)mCFP cell line, aggregate imaging, at 2 µM; inhibition of aggregation: stronger effect = higher value; nuclei count: measured here: cell count, toxicity.
The nature of assay [3]: inhibitors of E-selectin induction by TNFa, primary screen, imaging, HUVEC, immunofluorescence, MLSMR starter and 10KST1 sets (AID 487;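 active means visually confirmed hit in the image check and inhibition above 20%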;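 on inhibition: signal is fraction of cell area covered by stained E-selectin grains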;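 on nuclei count: 100% = median nuclei count of all wells on the same plate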). As to conditions: HUVEC TNFalpha-induced E-selectin immunofluorescence imaging, at 2 µM; inhibition: stronger effect = higher value; nuclei count: measured here: cell number, toxicity.
The target in assay [4] is Voltage-gated potassium channel subunit beta-2 (Rattus norvegicus) (UniProt P62483). The assay can be described thus: KvBeta enzyme negative modulators, primary screen, biochemical, NADPH fluorescence (AID 622;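 active means fluorescence slope higher than the sample average by over 3 SD, cut at about -0.22 in these data, passing the limit was not always enough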;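 further: slope of raw intensity against log time taken from 70 to 1610 s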). The note with it: recombinant KvBeta, 4-cyanobenzaldehyde reduction, at 10 µM, stronger effect = higher value.
Sequence of Voltage-gated potassium channel subunit beta-2 (Rattus norvegicus) (P62483 whole entry, looked up): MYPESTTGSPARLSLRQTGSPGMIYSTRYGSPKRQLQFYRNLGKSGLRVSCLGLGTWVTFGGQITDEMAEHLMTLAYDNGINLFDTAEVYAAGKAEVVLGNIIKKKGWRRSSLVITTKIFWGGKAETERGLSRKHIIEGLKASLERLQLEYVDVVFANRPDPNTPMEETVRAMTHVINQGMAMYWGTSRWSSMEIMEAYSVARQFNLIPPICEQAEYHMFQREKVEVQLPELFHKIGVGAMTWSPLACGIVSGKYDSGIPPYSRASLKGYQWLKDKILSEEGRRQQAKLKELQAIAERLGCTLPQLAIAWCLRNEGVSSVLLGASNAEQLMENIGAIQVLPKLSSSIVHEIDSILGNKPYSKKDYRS
The target is the same in assay [5]. Briefly: KvBeta positive modulators, primary screen, biochemical, NADPH fluorescence (AID 623;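 active means NADPH fluorescence slope more negative than the mean of all samples by about 3 SD, 99.7% confidence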;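 further: fluorescence intensity change per second fitted from 20 to 320 s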). As to conditions: Recombinant KvBeta, NADPH fluorescence decrease slope, 10 min; at 10 µM; stronger effect = lower value.
Assay [6] concerns the target Alpha-2C adrenergic receptor (Homo sapiens) (UniProt P18825). Briefly: modulators of alpha2C/GIRK thallium flux, primary screen, cell-based, HEK293 alpha2C/GIRK1/2 (AID 624;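 active means fluorescence slope after compound addition differing from the mean of all screened samples at 99.7% confidence, in either direction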;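 further: slope of fluorescence ratio to pre-addition baseline per second over 15 to 24 s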). As to conditions: thallium flux BTC fluorescence, at 10 µM, actives lie on both sides.
The nature of assay [7]: inhibitors of larval lipid processing in zebrafish, primary screen, whole organism, PED6 fluorescence, gall bladder and intestine (AID 686;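 active means a full or partial loss of lipid-probe fluorescence in the fish gall bladder, intestine or both, judged by eye; inactive means no fluorescence loss, or compound toxic to the fish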;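 further: larvae 5 to 7 days old with five fish per well; signal comes from phospholipase A2 cleavage of quenched PED6 carried via bile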). The note with it: Zebrafish larvae PED6 lipid processing, fluorescence scoring; screened at 20 µM (by protocol). Summed up: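 System: live zebrafish larvae aged 5-7 days, whole organism; measure: graded gall bladder and intestinal fluorescence inhibition per well; incubation: overnight exposure; reagent: ingested quenched lipid PED6 at 100 nM; signal: By-eye fluorescence microscopy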

Assay [8] is described as follows: inhibitors of Sendai virus-induced IRF3 signaling, primary screen, TLR/RLR signaling modifier project, cell-based, Sendai virus stimulus, luciferase, 10K MLSCN set (AID 602276;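 active means inhibition at or above 50% at 10 µM; inactive means inhibition below 50%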;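 further: firefly luciferase from ISG56 promoter only with Renilla not read in this screen; 0% = Sendai virus plus DMSO and 100% = medium plus DMSO without virus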). The note with it: HEK293 RL24 IRF3 luciferase reporter, at 10 µM, stronger effect = higher value.
A short description of assay [9]: inhibitors of poly I:C-induced TLR3 signaling, primary screen, cell-based, poly I:C stimulus, luciferase, 10K MLSCN set (AID 602277;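 active means inhibition of the reporter signal at or above 50%; inactive means inhibition below 50%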). The note with it: HEK293-TLR3 RL24 IRF3 luciferase reporter, at 10 µM, stronger effect = higher value.

The source made the active and inactive calls.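 How the source made its calls, unless noted: active means visual image review flags a hit and inhibition of aggregation exceeds 20%; inconclusive means visual hit but inhibition at or below 20%; inactive means no hit on visual image review.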

Sequence of Alpha-2C adrenergic receptor (Homo sapiens) (P18825 whole entry, looked up): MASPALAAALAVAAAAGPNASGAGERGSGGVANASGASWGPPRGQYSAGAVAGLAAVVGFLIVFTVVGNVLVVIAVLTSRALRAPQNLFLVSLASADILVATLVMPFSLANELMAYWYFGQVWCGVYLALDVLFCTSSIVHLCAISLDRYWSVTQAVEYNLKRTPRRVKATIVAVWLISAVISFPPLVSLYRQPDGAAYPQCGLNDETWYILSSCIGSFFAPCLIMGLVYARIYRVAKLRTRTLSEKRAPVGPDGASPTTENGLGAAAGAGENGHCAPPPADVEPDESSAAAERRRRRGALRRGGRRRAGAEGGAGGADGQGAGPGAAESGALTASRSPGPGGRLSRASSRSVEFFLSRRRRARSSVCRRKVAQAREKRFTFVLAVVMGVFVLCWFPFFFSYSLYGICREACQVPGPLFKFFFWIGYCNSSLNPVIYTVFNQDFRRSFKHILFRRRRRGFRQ

`COc1ccc(-c2noc(CCCOc3ccccc3)n2)cc1OC`: the cell count in assay [1] was 429. Also, the inhibition in assay [1] is 1.5% (inactive); in assay [3], -33% (inactive); in assay [8], -2.22% (inactive); in assay [9], -9.66% (inactive). In addition, in assay [2], the inhibition of aggregation was 21% (inactive). Also, the nuclei count in assay [2] stood at 93%; in [3] it was 134%. Further, the fluorescence slope in [4] was -0.473 (inactive). Besides, the NADPH fluorescence slope in [5] was -1.6e-05 (inactive). Further, the slope in assay [6] was 0.00512 (inactive). Moreover, the result in [7] was inactive.
`CCC(c1nnc(SCC(=O)Nc2ccc(C(=O)Nc3ccccc3OC)cc2)o1)N(C)C` (stereo unspecified): in assay [1], the cell count worked out at 464. For the same molecule, the inhibition was 2.9% (inactive) in assay [1], -70.6% (inactive) in [3], -5.51% (inactive) in assay [8] and 98.3% (active) in assay [9]. Also, in assay [2], the inhibition of aggregation was -11.7% (inactive). Besides, the nuclei count in assay [2] amounted to 102%; in assay [3] it was 90.3%. Moreover, the fluorescence slope in assay [4] is -0.442 (inactive). In addition, in assay [5], the NADPH fluorescence slope is -7.1e-06 (inactive). Moreover, the slope in [6] is 0.00416 (inactive). Moreover, in [7], the molecule was classed as inactive.
On to `COc1ccc(COC(=O)c2n[nH]c3ccccc23)cc1F`, for which the cell count in assay [1] is 380. For the same molecule, the inhibition was 3.9% (inactive) in assay [1], -1.8% (inactive) in [3], -16.1% (inactive) in [8] and -49.8% (inactive) in assay [9]. For the same molecule, the inhibition of aggregation in [2] is -16% (inactive). The results for the nuclei count in assay [2] and in [3] were 125% and 107%, respectively. In addition, the fluorescence slope in assay [4] was -0.444 (inactive). The NADPH fluorescence slope in [5] was -5.5e-05 (inactive). The slope in [6] was 0.00618 (inactive). The molecule was classed as inactive in assay [7].
As for `COc1ccccc1N(CC(=O)NC1CCCC1)C(=O)CCC(=O)Nc1cc(C)on1`, the cell count in assay [1] turned out to be 566. In addition, the inhibition in [1] is -8.6% (inactive); in assay [3], -29.3% (inactive); in [8], -11.8% (inactive); in [9] it was -11.2% (inactive). Also, in assay [2], the inhibition of aggregation was 10.8% (inactive). The results for the nuclei count in [2] and in assay [3] were 96.8% and 102%, respectively. Also, the fluorescence slope in [4] was -0.408 (inactive). In addition, the NADPH fluorescence slope in [5] was -5.9e-05 (inactive). The slope in assay [6] is 0.00447 (inactive). For the same molecule, in [7], the call was inactive.
Consider `CCOc1nc(NCCC2=CCCCC2)nc(N2CCOCC2)n1`, for which, in [1], the cell count came out at 450. In addition, the inhibition in [1] was 2.7% (inactive); in [3] it was -23.8% (inactive); in assay [8] it was 10.2% (inactive); in assay [9], 5.8% (inactive). The inhibition of aggregation in [2] is 6.3% (inactive). The nuclei count was 84% in [2] and 96.5% in assay [3]. Besides, the fluorescence slope in assay [4] is -0.364 (inactive). Besides, in assay [5], the NADPH fluorescence slope was -5.8e-05 (inactive). In [6], the slope is 0.00441 (inactive). Further, the molecule was classed as inactive in assay [7].
For `Cc1ccc(C)c(-n2nnnc2SCC(=O)NCCC2=CCCCC2)c1`, the cell count in [1] came out at 409. In addition, the inhibition was -6.6% (inactive) in assay [1], -16.3% (inactive) in assay [3], 17.6% (inactive) in [8] and 14.8% (inactive) in assay [9]. Further, the inhibition of aggregation in assay [2] was 28.8% (inactive). Besides, the nuclei count is 99.5% in [2] and 106% in assay [3]. Moreover, the fluorescence slope in assay [4] is -0.468 (inactive). The NADPH fluorescence slope in [5] is -5.4e-05 (inactive). The slope in [6] was 0.00361 (inactive). Moreover, the outcome in assay [7] was inactive.
As to `CCOc1nc(-c2ccccc2O)nc2ccccc12`, in [1], the cell count was 716. Further, the inhibition in [1] was -3.1% (inactive); in [3] it was -148% (inactive); in [8], 6.19% (inactive); in assay [9], 9.49% (inactive). Also, the inhibition of aggregation in [2] was -11.6% (inactive). In addition, the nuclei count in assay [2] came to 104%; in assay [3] it was 116%. Also, the fluorescence slope in assay [4] is -0.437 (inactive). Besides, the NADPH fluorescence slope in assay [5] was -2.5e-05 (inactive). Also, in assay [6], the slope was 0.00628 (inactive). Besides, the call in assay [7] was inactive.
With `COc1ccccc1NC(=O)NCc1ccc2c(c1)OCO2`, the cell count in [1] amounted to 361. The inhibition is -9.8% (inactive) in assay [1], 37.9% (inactive) in assay [3], 10.7% (inactive) in assay [8] and 17.5% (inactive) in [9]. The inhibition of aggregation in assay [2] is 25.8% (inactive). Also, the values for the nuclei count in assay [2] and in assay [3] were 97% and 78.8%, respectively. Moreover, in assay [4], the fluorescence slope is -0.341 (inactive). In addition, in [5], the NADPH fluorescence slope is -2.6e-05 (inactive). For the same molecule, the slope in assay [6] was 0.0055 (inactive). Further, in assay [7], the molecule was classed as inactive.
Take `CCOc1ccc(CCNc2nc3c(c(=O)n(C)c(=O)n3C)n2CC)cc1OCC`: the cell count in assay [1] was determined as 602. Moreover, the inhibition in [1] was 6.3% (inactive); in [3], -23.5% (inactive); in [8] it was 18.8% (inactive); in [9], 9% (inactive). Moreover, in assay [2], the inhibition of aggregation was -0.6% (inactive). In addition, the results for the nuclei count in [2] and in [3] were 89.6% and 119%, respectively. In addition, the fluorescence slope in assay [4] is -0.305 (inactive). The NADPH fluorescence slope in assay [5] was 3.7e-06 (inactive). Moreover, the slope in assay [6] is 0.00587 (inactive). Moreover, in [7], the call was inactive.
`CC(C)(C)NC(=O)C(Cc1ccccc1)NS(=O)(=O)c1cccc2nsnc12` (stereo unspecified): the cell count in [1] amounted to 721. The inhibition in assay [1] was -19.8% (inactive); in assay [3], -49.9% (inactive); in assay [8], 3.22% (inactive); in assay [9], 8.45% (inactive). Moreover, in assay [2], the inhibition of aggregation was -37.6% (inactive). Also, the nuclei count stood at 113% in assay [2] and 112% in assay [3]. The fluorescence slope in assay [4] is -0.413 (inactive). Moreover, in assay [5], the NADPH fluorescence slope was 1.1e-05 (inactive). The slope in assay [6] was 0.00438 (inactive). For the same molecule, the molecule was classed as inactive in [7].
For `COc1ccc(C/C(O)=C(\C#N)c2nc3ccccc3s2)cc1`, in [1], the cell count is 783. Also, the inhibition in assay [1] was -1.1% (inactive); in assay [3], -15.3% (inactive); in assay [8], 0.322% (inactive); in assay [9], 6.03% (inactive). Further, in [2], the inhibition of aggregation was 2.2% (inactive). The nuclei count in assay [2] was 98.5%; in assay [3] it was 111%. For the same molecule, the fluorescence slope in assay [4] was -0.378 (inactive). Besides, the NADPH fluorescence slope in assay [5] was -3.1e-05 (inactive). Moreover, the slope in [6] was 0.0036 (inactive). The outcome in assay [7] was “inactive; toxic”.
With `CC(=O)N1CCc2cc(S(=O)(=O)NCCC(=O)Nc3cc(C)cc(C)c3)ccc21`, the cell count in assay [1] turned out to be 611. Moreover, the inhibition in [1] was -11.5% (inactive); in [3], 25.9% (inactive); in assay [8] it was 12.9% (inactive); in assay [9], 12.5% (inactive). In addition, the inhibition of aggregation in assay [2] is 15.1% (inactive). For the same molecule, the nuclei count was found to be 97.8% in assay [2] and 98% in assay [3]. In addition, the fluorescence slope in [4] was -0.399 (inactive). Further, in assay [5], the NADPH fluorescence slope is -8.9e-05 (inactive). Moreover, in [6], the slope is 0.00432 (inactive). In assay [7], the molecule was called inactive.
Take `O=C(NCc1ccco1)c1cc2sccc2n1Cc1ccccc1`: in [1], the cell count was 455. Besides, the inhibition in assay [1] was 5% (inactive); in assay [3], -33.7% (inactive); in [8], -19.7% (inactive); in assay [9], -28.5% (inactive). The inhibition of aggregation in assay [2] was 8.8% (inactive). Further, the nuclei count in [2] stood at 114%; in assay [3] it was 110%. The fluorescence slope in assay [4] is -0.463 (inactive). Also, the NADPH fluorescence slope in [5] was 5.4e-05 (inactive). In assay [6], the slope is 0.00405 (inactive). Besides, the molecule was classed as inactive in assay [7].

The values above are taken from PubChem BioAssay.
